From ChEMBL document CHEMBL4138096, “Design, synthesis, molecular docking and cytotoxic evaluation of novel 2-furybenzimidazoles as VEGFR-2 inhibitors” (Eur J Med Chem, 2017)

Experiments:
MCF7 [1] = experiment: Inhibition of VEGFR2 protein expression in human MCF7 cells at cytotoxic IC50 after 24 hrs by ELISA relative to untreated control; type: functional
How it was run: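 MCF-7 cells treated with compound in DMSO for 24 h at 37 °C, humidified 5% CO2. Cells were harvested and homogenised in saline. VEGFR-2 in homogenate was measured by double-antibody sandwich ELISA (monoclonal capture, biotinylated goat polyclonal detection, avidin-biotin-peroxidase, TMB, OD 451 nm). Levels (ng/ml) came from a standard curve as duplicate determinations, and % change was taken versus untreated cells.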

MCF7 [2] = experiment: Cytotoxicity against human MCF7 cells assessed as reduction in cell viability after 48 hrs by SRB assay; type: functional, cell-based; settings: MCF7, 48 h
How it was run: (§1)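 Cells seeded and allowed to attach 24 h, then exposed to compound at […] for 48 h at 37 °C, 5% CO2. Fixed, stained with sulforhodamine B, bound dye released in Tris EDTA and read on ELISA reader. IC50 taken from survival curve (surviving fraction vs concentration); mean of four independent experiments.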

HepG2 = experiment: Cytotoxicity against human HepG2 cells assessed as reduction in cell viability after 48 hrs by SRB assay; type: functional, cell-based; settings: HepG2, 48 h; how it was run: as §1
[3] = biological target: Vascular endothelial growth factor receptor 2 (Homo sapiens, UniProt P35968); experiment: Inhibition of human VEGFR2 using TMB substrate by ELISA
Chain of Vascular endothelial growth factor receptor 2 (P35968 whole entry): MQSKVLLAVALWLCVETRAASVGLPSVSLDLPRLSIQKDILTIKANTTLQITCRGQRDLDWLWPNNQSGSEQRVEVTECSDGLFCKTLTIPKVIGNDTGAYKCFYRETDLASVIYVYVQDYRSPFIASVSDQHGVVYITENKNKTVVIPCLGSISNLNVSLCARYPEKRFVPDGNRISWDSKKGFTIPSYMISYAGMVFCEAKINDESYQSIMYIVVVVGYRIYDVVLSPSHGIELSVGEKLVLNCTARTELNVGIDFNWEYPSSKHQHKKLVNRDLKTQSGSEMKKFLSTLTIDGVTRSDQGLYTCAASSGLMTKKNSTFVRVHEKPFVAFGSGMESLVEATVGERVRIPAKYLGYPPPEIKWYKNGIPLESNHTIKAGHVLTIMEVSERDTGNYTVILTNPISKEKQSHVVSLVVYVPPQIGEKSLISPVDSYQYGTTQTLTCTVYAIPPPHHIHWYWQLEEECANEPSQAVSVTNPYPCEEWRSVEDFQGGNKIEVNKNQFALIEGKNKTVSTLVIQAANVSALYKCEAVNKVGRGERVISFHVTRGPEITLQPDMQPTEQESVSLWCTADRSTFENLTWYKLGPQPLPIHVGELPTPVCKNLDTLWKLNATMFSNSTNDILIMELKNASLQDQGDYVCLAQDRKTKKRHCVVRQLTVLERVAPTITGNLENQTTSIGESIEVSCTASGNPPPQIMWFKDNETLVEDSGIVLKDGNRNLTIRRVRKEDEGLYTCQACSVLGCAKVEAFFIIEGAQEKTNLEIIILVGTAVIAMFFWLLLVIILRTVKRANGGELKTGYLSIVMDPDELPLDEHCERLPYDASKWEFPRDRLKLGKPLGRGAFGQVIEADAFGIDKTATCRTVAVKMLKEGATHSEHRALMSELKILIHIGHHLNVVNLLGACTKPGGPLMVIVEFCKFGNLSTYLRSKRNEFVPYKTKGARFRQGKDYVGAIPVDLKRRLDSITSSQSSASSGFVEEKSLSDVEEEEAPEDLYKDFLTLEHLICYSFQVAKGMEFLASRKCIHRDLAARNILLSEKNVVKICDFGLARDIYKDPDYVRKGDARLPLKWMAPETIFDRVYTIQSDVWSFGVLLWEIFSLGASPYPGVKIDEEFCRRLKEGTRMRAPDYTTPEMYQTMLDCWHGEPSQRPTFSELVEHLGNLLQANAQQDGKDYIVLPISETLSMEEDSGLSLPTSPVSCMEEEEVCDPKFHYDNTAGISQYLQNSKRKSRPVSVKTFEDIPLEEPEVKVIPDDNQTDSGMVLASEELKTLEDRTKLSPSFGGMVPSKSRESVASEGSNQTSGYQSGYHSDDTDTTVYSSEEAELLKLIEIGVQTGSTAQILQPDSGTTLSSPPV

IC50 [3]	Compound	inhibition (INH) (MCF7 [1])	IC50 (MCF7 [2])	IC50 (HepG2)
	Cc1ccc(-c2nc3ccccc3[nH]2)o1	39%	55.6 µM	
	CCOC(=O)Cn1c(-c2ccco2)nc2ccccc21	57%	57.3 µM	> 185 µM
	CCOC(=O)Cn1c(-c2ccc(C)o2)nc2ccccc21	25%	63.5 µM	> 176 µM
	NNC(=O)Cn1c(-c2ccco2)nc2ccccc21	19%		> 195 µM
	Cc1ccc(-c2nc3ccccc3n2CC(=O)NN)o1	24%	68.3 µM	> 185 µM
	Cc1ccc(-c2nc3ccccc3n2Cc2nnco2)o1		> 177 µM	132 µM
	O=C1CS/C(=C/n2c(-c3ccco3)nc3ccccc32)N1	86%	29.1 µM	31.1 µM
	Cc1ccc(-c2nc3ccccc3n2C(=O)n2c(-c3ccc(C)o3)nc3ccccc32)o1	9%	58.3 µM	> 118 µM
	N#CCn1c(-c2ccco2)nc2ccccc21	39%	88.1 µM	88.1 µM
	N#C/C(=C1/SCC(=O)N1c1ccccc1)n1c(-c2ccco2)nc2ccccc21	55%	55.9 µM	39.6 µM
	SC1=NNCC(n2c(-c3ccco3)nc3ccccc32)=N1	40%	60.5 µM	62.1 µM
	O=C(CCl)n1c(-c2ccco2)nc2ccccc21	40%	60.9 µM	60.9 µM
0.64 µM	O=C(Cn1c(-c2ccco2)nc2ccccc21)N/N=C/c1ccccc1Cl	94%	26.1 µM	25.9 µM
	O=C(O)Cn1c(-c2ccco2)nc2ccccc21	61%	63.1 µM	149 µM
	CCOC(=O)CSc1nnc(Cn2c(-c3ccco3)nc3ccccc32)s1	92%	28.5 µM	62.1 µM
	ClC(Cl)(Cl)c1nnc(Cn2c(-c3ccco3)nc3ccccc32)o1		> 131 µM	85.6 µM

IC50 [3]	Compound	inhibition (INH) (MCF7 [1])	IC50 (MCF7 [2])	IC50 (HepG2)
	COC(=O)Cn1c(-c2ccc(C)o2)nc2ccccc21	38%	87 µM	> 185 µM
	NC(=O)Cn1c(-c2ccco2)nc2ccccc21	13%	118 µM	157 µM
	NC(=O)/C(=C\c1ccccc1Cl)n1c(-c2ccco2)nc2ccccc21	57%	40 µM	44.8 µM
	N=C(Cn1c(-c2ccco2)nc2ccccc21)NN	27%	53.1 µM	74.5 µM
	Cc1ccc(-c2nc3ccccc3n2C(=O)C(=O)n2c(-c3ccc(C)o3)nc3ccccc32)o1	17%	65.6 µM	> 111 µM
	c1ccc2[nH]c(-c3ccc(CN4CCOCC4)o3)nc2c1	58%	55.5 µM	128 µM
1.26 µM	Cc1ccc(-c2nc3ccccc3n2CC(=O)N/N=C/c2ccccc2Cl)o1	96%	21.2 µM	22.6 µM
1.41 µM	NNC(=O)CSc1nnc(Cn2c(-c3ccco3)nc3ccccc32)s1	96%	21.4 µM	26.9 µM
	N=C1N=C(n2c(-c3ccco3)nc3ccccc32)CN1	22%	93 µM	63.5 µM
	COC(=O)Cn1c(-c2ccco2)nc2ccccc21	61%	80.6 µM	67.3 µM
	Cc1ccc(-c2nc3ccccc3n2CC(=O)O)o1	20%	139 µM	> 195 µM
	NC(=O)/C(=C\c1ccccc1)n1c(-c2ccco2)nc2ccccc21	80%	38.6 µM	63 µM
	S=c1[nH]nc(Cn2c(-c3ccco3)nc3ccccc32)s1	14%	52.6 µM	47.6 µM
	c1coc(-c2nc3ccccc3[nH]2)c1 [FUBERIDAZOLE]	43%	106 µM	103 µM
	CNC(=O)c1cc(Oc2ccc(NC(=O)Nc3ccc(Cl)c(C(F)(F)F)c3)cc2)ccn1 [SORAFENIB]	95.75%	4.33 µg/mL	
	CC/C(=C(\c1ccccc1)c1ccc(OCCN(C)C)cc1)c1ccccc1 [TAMOXIFEN]	98%		
